# Source: PubChem BioAssay (The Scripps Research Institute Molecular Screening Center)
# A selection: hits, their analogues and other compounds. The true share with any hit is near 3.3%.
# TDP2 absorb: blocks human TDP2 phosphodiesterase activity | O95551 | actives 0.34% (n = 370,000) | AID 720702 | recombinant TDP2, T5PNP hydrolysis, p-nitrophenol absorbance 415 nm | inhibition, % at 12.8 µM;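 active = inhibition above the mean of all tested compounds plus 3 SD, set per campaign, cut at about 25% in these data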;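 also: 0% = DMSO with enzyme and 100% = buffer with substrate but no TDP2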
# Target sequence (O95551 whole entry, looked up): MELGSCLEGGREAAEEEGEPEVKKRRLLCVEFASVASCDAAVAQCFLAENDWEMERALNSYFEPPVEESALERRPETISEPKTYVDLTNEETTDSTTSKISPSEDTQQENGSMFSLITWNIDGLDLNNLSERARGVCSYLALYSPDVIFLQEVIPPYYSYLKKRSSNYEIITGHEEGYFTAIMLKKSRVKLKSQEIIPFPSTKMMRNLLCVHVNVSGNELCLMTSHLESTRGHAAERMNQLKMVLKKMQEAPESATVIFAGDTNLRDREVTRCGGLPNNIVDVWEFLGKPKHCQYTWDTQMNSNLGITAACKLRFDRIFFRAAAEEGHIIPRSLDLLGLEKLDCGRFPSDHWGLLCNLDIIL
#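 Incubation: 2 h at 37 °C; Test system: recombinant human TDP2; Quantity: enzyme 120 nM; Read-out basis: percent inhibition; Medium: 50 mM Tris-HCl pH 7.5 with Mg2+, KCl, DTT, BSA; Repeats: single replicate; Compound: 12.8 µM single point, 1% DMSO; Signal: epi absorbance; Reagent: 5 mM T5PNP chromogenic substrate; Benchmarks: no-enzyme high, DMSO-plus-enzyme low.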
# SIAE inh: blocks human sialic acid acetylesterase; inhibition, % at 9.66 µM; AID 1053197; SIAE FP-Rh probe binding, fluorescence polarization; actives 0.69% (n = 370,000);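 active = inhibition above a cutoff: mean of compounds within the control limits plus 3 SD of those, cut at about 17% in these data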;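 also: 0% = plate median of compound wells and 100% = probe without SIAE protein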
# MBD2 DNA inh: MBD2-methylated oligo binding inhibition; Q9UBB5; TR-FRET, MBD2 binding to methylated oligonucleotide; inhibition, % at 4.4 µM; actives 0.31% (n = 370,000); in the data active = inhibition above about 13%
# LEDGF integ inh: blocks HIV-1 LEDGF/p75-dependent DNA integration; inhibition, % at 3.7 µM; AID 743269; TR-FRET IN-LEDGF/p75 DNA integration, Eu/Cy5; actives 0.64% (n = 370,000);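 active = inhibition above the screen-wide mean plus 3 SD, cut at about 13% in these data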;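 also: signal is the Cy5 over europium emission ratio at 671 and 618 nm; 0% = plate median of compound wells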
# PRMT1 inh: blocks human protein arginine methyltransferase 1. actives 1.3% (n = 370,000). inhibition, % at 2.79 µM. AID 652257. recombinant PRMT1, activity-based probe fluorescence polarization. Q99873;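 active = inhibition above about 21% made by adding two undisclosed values, limit read from the data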
# UHRF1 binding: UHRF1 methyl-DNA binding inhibition | UHRF1 binding to methylated oligo, TR-FRET | inhibition, % at 4.4 µM | actives 0.75% (n = 370,000) | AID 687016; in the data active = inhibition above about 21%;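 also: UHRF1 SRA domain binding a hemimethylated CpG hairpin DNA probe; 0% = median of test compound wells and 100% = reference inhibitor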
# An asterisk follows results filed as active; . = no result given.
SMILES,TDP2 absorb,SIAE inh,MBD2 DNA inh,LEDGF integ inh,PRMT1 inh,UHRF1 binding
CC(=O)Nc1ccc(NC(=O)c2nc(S(=O)(=O)Cc3cccc(C)c3)ncc2Cl)cc1,15,7,3,3,32*,-4
C[C@H]1COc2cc(Br)ccc2S(=O)(=O)N1Cc1cn(CCC2OCCCO2)nn1,0,5,-1,-3,-1,-2
CSCCC(NC(=O)c1ccccc1Cl)C(=O)N1CCCCC1 (stereo not given),7,-2,1,-2,3,41*
CC(C)CCNC(=O)C12CN(Cc3ccccc3)CC1C(c1ccc([N+](=O)[O-])cc1)=NO2 (stereo not given),-4,5,4,0,22*,1
O=[N+]([O-])c1ccccc1/C=C/C=N/Nc1ccc(S(=O)(=O)Nc2ccc(Cl)cc2)cc1[N+](=O)[O-],-10,43*,-1,0,0,-2
CC(=O)Nc1ccc(Sc2ccccc2C(=O)O)cn1,13,9,12,1,3,21*
O=C1c2ccccc2NC2(CCCC2)N1O,3,2,2,-2,-2,80*
CN(CC#Cc1ccccc1)C(N)=NC(=O)/C=C/c1ccccc1,-1,0,1,8,-4,-1
CCCCN1C(=O)CC(Sc2ncccc2C(=O)O)C1=O (stereo not given),-8,6,-1,-2,3,3
Cc1cc(NS(=O)(=O)c2ccc(NC(=O)CSc3nc4sc(C)c(C)c4c(=O)n3Cc3ccco3)cc2)nc(C)n1,-7,-22,-6,1,24*,0
CC(C)C[C@H]1COc2cccc(F)c2S(=O)(=O)N1Cc1cn(Cc2ccco2)nn1,7,-1,0,-3,0,-2
O=C(Nc1ccc2c(c1)OCO2)NC1(C(F)(F)F)Oc2ccccc2O1,-9,4,-4,-3,22*,-3
O=C(NCCNC(=O)c1ccccn1)c1ccc(Cl)cc1,7,2,2,5,0,0
NS(=O)(=O)c1cc(C(=O)NC2CCSc3ccccc32)ccc1Cl (stereo not given),73*,-43,96*,60*,21,102*
O=C(NCc1n[nH]c(=S)n1-c1cccc(C(F)(F)F)c1)c1ccc(S(=O)(=O)N2CCCC2)cc1,2,0,-5,-4,9,2
CCOc1cc2c3c(c1)C1(OCCO1)C(=O)N3C(C)(C)CC2C (stereo not given),3,3,1,2,-5,3
CCOC(=O)C1CCN(C(=O)C(C)Sc2ccc(Cl)cc2)CC1 (stereo not given),9,-3,9,7,-2,23*
O=c1c2ccccc2c2ccccc2c(=O)n1-c1ccccc1,9,-1,-1,0,1,0
CCOc1ccccc1C(=O)Nc1ccc2nc(C)[nH]c(=O)c2c1,-7,-1,-6,3,-8,3
O=C(Cc1ccc(S(=O)(=O)N2CCOCC2)s1)Nc1ccccc1Br,0,-5,-5,3,5,29*
O=C(NCC1OCCc2ccccc21)c1ccc(NC(=O)c2ccccc2Cl)cc1 (stereo not given),-4,-32,6,-1,4,21*
O=C(O)CSCCc1ccccn1,6,4,10,2,0,21*
Cc1cc2nc(-c3ccco3)c(CC(C)(C)C)n2c(C)c1Br,2,6,-3,6,6,10
O=C(Nc1ccccc1)c1ccccc1NC(=O)c1ccccc1C(=O)O,17,11,-2,-1,0,28*
O=C(Nc1ccccc1C(F)(F)F)NC1(C(=O)N2CCOCC2)CCCCC1,3,0,16*,25*,23*,34*
SMILES,TDP2 absorb,SIAE inh,MBD2 DNA inh,LEDGF integ inh,PRMT1 inh,UHRF1 binding
Cc1occc1-c1nnc(SCC(=O)N2CCN(c3ncccn3)CC2)n1-c1ccccc1,-6,-1,4,0,-1,1
COc1ccc(S(=O)(=O)N2N=C(c3cccc(NS(C)(=O)=O)c3)CC2c2ccco2)cc1 (stereo not given),-7,-8,-2,-1,23*,-1
CCOc1ccccc1-n1c(=S)sc2c(=O)n(-c3ccccc3)c(=S)[nH]c21,13,19*,-2,-1,78*,-1
CCc1ccc(CCNC(=O)OCCCN2CCC3(CCC(c4ccccc4)CC3)C2=O)cc1 (stereo not given),-1,4,7,3,5,1
O=C(CSc1nnc(-c2ccccn2)n1-c1ccccc1)Nc1ccccc1-c1ccccc1,-13,-1,1,0,5,1
COC(=O)c1ccc2nc(-c3cccc(Cl)c3)c(Cc3ccccc3OC)n2c1,0,-9,7,4,1,21*
Cc1ccc(O)c(Nc2nc(-c3ccccc3)nc3ccccc23)c1,11,-2,2,1,-2,-3
O=C(O)C1CC(c2ccc(F)cc2)=NO1 (stereo not given),4,-3,5,4,3,27*
CCCCCCCCN1C(=O)[C@@H](CC(=O)N2CCOCC2)C[C@@]2(C(=O)OC)C1=C[C@H](COCc1ccccc1)O[C@@H]2C,3,0,-2,-4,-1,1
COC(=O)c1ccc(OC)c(CSc2nnc(COc3ccccc3)o2)c1,11,4,4,1,0,5
C[C@H]1[C@@H](OC(=O)Nc2ccc(Br)cc2)CC[C@@]23CCCN2C(=O)CCC[C@@H]13,-7,-6,3,0,-4,-2
CCN1CCN(c2c(Cl)cccc2NC(=O)c2ccco2)CC1,-1,-1,11,5,1,23*
CCOC(=O)[C@]12CCCCC/C=C\1N(Cc1ccc(OC)cc1)C(=O)[C@H]2CC(=O)NCc1ccccc1,1,6,-3,0,1,1
C/C(=N\NC(=O)c1sccc1-n1cccc1)c1cccs1,-2,5,2,-7,3,41*
c1ccc2c(-c3c[nH]c4ccccc34)c3ccccc3nc2c1,9,-4,1,-2,2,-2
CC(C(=O)OCC(=O)Nc1ccc2c(c1)OCO2)N1C(=O)c2ccccc2C1=O (stereo not given),9,4,34*,3,-1,19
CC(=Nc1ccc(C)cc1)c1sc2ccccc2c1O,11,4,2,0,25*,-5
Cn1nc(-c2ccccc2)c(CN2CCN(c3ncccn3)CC2)c1Cl,12,5,7,7,0,34*
